In ChEMBL document CHEMBL3232914, “Ultrasound promoted one pot synthesis of novel fluorescent triazolyl spirocyclic oxindoles using DBU based task specific ionic liquids and their antimicrobial activity” (2014):
≈ marks a conversion by molar mass, not a printed value. Calls of active or inactive are those of the source. No cut-off for these calls is given here.

Legend:
[1] = system: Staphylococcus aureus; experiment: Antibacterial activity against Staphylococcus aureus MTCC 96 assessed as growth inhibition at 4 mg/mL after 24 hrs by agar well diffusion method; assay type: functional; details: MTCC 96, 24 h, read-out: DIZ
Summary of the method: (§1)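 Agar wells 8 mm in diameter. The read-out is the diameter of the growth inhibition zone in mm, including the well, given as the mean of three replicates.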

[2] = system: Bacillus subtilis; experiment: Antibacterial activity against Bacillus subtilis MTCC 121 assessed as growth inhibition at 4 mg/mL after 24 hrs by agar well diffusion method; assay type: functional; details: MTCC 121, 24 h, read-out: DIZ; summary of the method: as §1
[3] = system: Escherichia coli; experiment: Antibacterial activity against Escherichia coli MTCC 1652 assessed as growth inhibition at 4 mg/mL after 24 hrs by agar well diffusion method; assay type: functional, organism-based
Summary of the method: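 Agar well diffusion with 8 mm wells. The inhibition zone diameter is reported in mm, with the well diameter included. Values are means of three replicates.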

[4] = system: Staphylococcus aureus; experiment: Antibacterial activity against Staphylococcus aureus MTCC 96 assessed as growth inhibition after 24 hrs by macrodilution tube method; assay type: functional; details: MTCC 96, 24 h
[5] = system: Bacillus subtilis; experiment: Antibacterial activity against Bacillus subtilis MTCC 121 assessed as growth inhibition after 24 hrs by macrodilution tube method; assay type: functional; details: MTCC 121, 24 h
[6] = system: Staphylococcus aureus; experiment: Bactericidal activity against Staphylococcus aureus MTCC 96 after 24 hrs; assay type: functional; details: MTCC 96, 24 h
[7] = system: Bacillus subtilis; experiment: Bactericidal activity against Bacillus subtilis MTCC 121 after 24 hrs; assay type: functional; details: MTCC 121, 24 h
[8] = system: Candida albicans; experiment: Antifungal activity against Candida albicans MTCC 227 assessed as growth inhibition at 4 mg/mL after 24 hrs by agar well diffusion method; assay type: functional; details: MTCC 227, 24 h, read-out: DIZ; summary of the method: as §1
[9] = system: Saccharomyces cerevisiae; experiment: Antifungal activity against Saccharomyces cerevisiae MTCC 170 assessed as growth inhibition at 4 mg/mL after 24 hrs by agar well diffusion method; assay type: functional; details: MTCC 170, 24 h, read-out: DIZ; summary of the method: as §1
[10] = system: Candida albicans; experiment: Antifungal activity against Candida albicans MTCC 227 assessed as growth inhibition by macrodilution tube method; assay type: functional
Summary of the method: (§2)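 The MIC against the yeasts was determined with amphotericin-B as the reference standard drug.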

[11] = system: Saccharomyces cerevisiae; experiment: Antifungal activity against Saccharomyces cerevisiae MTCC 170 assessed as growth inhibition by macrodilution tube method; assay type: functional; summary of the method: as §2
[12] = system: Pseudomonas aeruginosa; details: MTCC 741, 4 mg/mL
[13] = system: Pseudomonas aeruginosa; experiment: microbe, parasite or virus in culture; details: MTCC 741, 24 h, read-out: DIZ

SMILES | zone of inhibition at 4000 µg/mL [1] [mm] | zone of inhibition at 4000 µg/mL [2] [mm] | diameter of the inhibition zone (DIZ) [3] | MIC [4] [µg/mL] | MIC [5] [µg/mL] | MBC [6] [µg/mL] | MBC [7] [µg/mL] | zone of inhibition at 4000 µg/mL [8] [mm] | zone of inhibition at 4000 µg/mL [9] [mm] | MIC [10] [µg/mL] | MIC [11] [µg/mL] | DIZ [12] | zone of inhibition at 4000 µg/mL [13] [mm]
COc1ccc(-n2cc(CN3C(=O)C4(C(C#N)=C(N)OC5=C4C(=O)CC(C)(C)C5)c4ccccc43)nn2)cc1 (stereo not given) | 15.6 | 17.3 | inactive | 128 (≈ 245 µM) | 128 (≈ 245 µM) | 256 (≈ 490 µM) | 256 (≈ 490 µM) | 16.6 | 15.6 | 128 (≈ 245 µM) | 64 (≈ 122 µM) | inactive | 
COc1ccc(-n2cc(CN3C(=O)C4(C(C#N)=C(N)OC5=C4C(=O)CCC5)c4ccccc43)nn2)cc1 (stereo not given) | 14 | 15.6 | inactive | 64 (≈ 129 µM) | 32 (≈ 64.7 µM) | 512 (≈ 1040 µM) | 128 (≈ 259 µM) | 16 | 16.3 | 128 (≈ 259 µM) | 64 (≈ 129 µM) | inactive | 
Cc1ccc(-n2cc(CN3C(=O)C4(C(C#N)=C(N)Oc5c4c(=O)n(C)c(=O)n5C)c4ccccc43)nn2)cc1 (stereo not given) | 14.3 | 16.3 | inactive | 128 (≈ 245 µM) | 128 (≈ 245 µM) | 256 (≈ 490 µM) | 128 (≈ 245 µM) | 12.3 | 14.3 | 512 (≈ 980 µM) | 256 (≈ 490 µM) | inactive | 
CC1(C)CC(=O)C2=C(C1)OC(N)=C(C#N)C21C(=O)N(Cc2cn(-c3cccc(Cl)c3)nn2)c2ccccc21 (stereo not given) | 19.3 | 20.6 | inactive | 64 (≈ 121 µM) | 32 (≈ 60.7 µM) | 128 (≈ 243 µM) | 128 (≈ 243 µM) | 12.3 | 13.6 | 512 (≈ 972 µM) | 256 (≈ 486 µM) | inactive | 
CC1(C)CC(=O)C2=C(C1)OC(N)=C(C#N)C21C(=O)N(Cc2cn(-c3ccc([N+](=O)[O-])cc3)nn2)c2ccccc21 (stereo not given) | 16.6 | 17.3 | inactive | 128 (≈ 238 µM) | 128 (≈ 238 µM) | 128 (≈ 238 µM) | 256 (≈ 476 µM) | 14.3 | 15.3 | 256 (≈ 476 µM) | 256 (≈ 476 µM) | inactive | 
COc1ccc(-n2cc(CN3C(=O)C4(C(C#N)=C(N)Oc5c4c(=O)n(C)c(=O)n5C)c4ccccc43)nn2)cc1 (stereo not given) | 15.3 | 17.6 | inactive | 256 (≈ 475 µM) | 128 (≈ 238 µM) | 512 (≈ 951 µM) | 256 (≈ 475 µM) | 14.6 | 17.6 | 128 (≈ 238 µM) | 64 (≈ 119 µM) | inactive | 
Cc1ccc(-n2cc(CN3C(=O)C4(C(C#N)=C(N)OC5=C4C(=O)CCC5)c4ccccc43)nn2)cc1 (stereo not given) | 13.6 | 16.3 | inactive | 256 (≈ 535 µM) | 128 (≈ 267 µM) | 512 (≈ 1070 µM) | 128 (≈ 267 µM) | 14.3 | 15.6 | 128 (≈ 267 µM) | 128 (≈ 267 µM) | inactive | 
C[C@@H]1[C@H](O)[C@@H](C)/C=C/C=C/C=C/C=C/C=C/C=C/C=C/[C@H](O[C@@H]2O[C@H](C)[C@@H](O)[C@H](N)[C@@H]2O)C[C@@H]2O[C@](O)(C[C@@H](O)C[C@@H](O)[C@H](O)CC[C@@H](O)C[C@@H](O)CC(=O)O[C@H]1C)C[C@H](O)[C@H]2C(=O)O [AMPHOTERICIN B] |  |  |  |  |  |  |  | 17.6 | 18.3 | 100 (≈ 108 µM) | 100 (≈ 108 µM) |  | 
N#CC1=C(N)OC2=C(C(=O)CCC2)C12C(=O)N(Cc1cn(-c3ccc([N+](=O)[O-])cc3)nn1)c1ccccc12 (stereo not given) | 17.6 | 18.6 | inactive | 128 (≈ 251 µM) | 128 (≈ 251 µM) | 256 (≈ 502 µM) | 256 (≈ 502 µM) | 12.3 | 13.6 | 512 (≈ 1000 µM) | 256 (≈ 502 µM) | inactive | 
N#CC1=C(N)OC2=C(C(=O)CCC2)C12C(=O)N(Cc1cn(-c3ccc(Br)cc3)nn1)c1ccccc12 (stereo not given) | 18.6 | 20.3 | inactive | 64 (≈ 118 µM) | 32 (≈ 58.9 µM) | 64 (≈ 118 µM) | 128 (≈ 236 µM) | 12.6 | 14.3 | 512 (≈ 942 µM) | 256 (≈ 471 µM) | inactive | 
CC1(C)CC(=O)C2=C(C1)OC(N)=C(C#N)C21C(=O)N(Cc2cn(-c3ccc(Br)cc3)nn2)c2ccccc21 (stereo not given) | 19.3 | 22.2 | inactive | 32 (≈ 56 µM) | 16 (≈ 28 µM) | 128 (≈ 224 µM) | 64 (≈ 112 µM) | 13.3 | 14.6 | 512 (≈ 896 µM) | 128 (≈ 224 µM) | inactive | 
CC1(C)CC(=O)C2=C(C1)OC(N)=C(C#N)C21C(=O)N(Cc2cn(-c3ccc(F)c(Cl)c3)nn2)c2ccccc21 (stereo not given) | 19.6 | 21.3 | inactive | 64 (≈ 117 µM) | 32 (≈ 58.7 µM) | 128 (≈ 235 µM) | 128 (≈ 235 µM) | 13.6 | 14.3 | 256 (≈ 470 µM) | 256 (≈ 470 µM) | inactive | 
Cn1c2c(c(=O)n(C)c1=O)C1(C(=O)N(Cc3cn(-c4ccc(Br)cc4)nn3)c3ccccc31)C(C#N)=C(N)O2 (stereo not given) | 20.6 | 22.3 | inactive | 32 (≈ 54.5 µM) | 16 (≈ 27.2 µM) | 64 (≈ 109 µM) | 64 (≈ 109 µM) | 13.3 | 15.3 | 256 (≈ 436 µM) | 128 (≈ 218 µM) | inactive | 
O=C(O)c1cn(C2CC2)c2cc(N3CCNCC3)c(F)cc2c1=O [CIPROFLOXACIN] | 26.6 | 24 |  |  | 6.25 (≈ 18.9 µM) | 6.25 (≈ 18.9 µM) | 6.25 (≈ 18.9 µM) |  |  |  |  |  | 22
Cn1c2c(c(=O)n(C)c1=O)C1(C(=O)N(Cc3cn(-c4ccc([N+](=O)[O-])cc4)nn3)c3ccccc31)C(C#N)=C(N)O2 (stereo not given) | 15.3 | 18.6 | inactive | 128 (≈ 231 µM) | 64 (≈ 116 µM) | 512 (≈ 925 µM) | 128 (≈ 231 µM) | 12.6 | 13.6 | 512 (≈ 925 µM) | 512 (≈ 925 µM) | inactive | 
CC1(C)CC(=O)C2=C(C1)OC(N)=C(C#N)C21C(=O)N(Cc2cn(-c3ccccc3)nn2)c2ccccc21 (stereo not given) | 14.6 | 16.3 | inactive | 128 (≈ 260 µM) | 128 (≈ 260 µM) | 128 (≈ 260 µM) | 256 (≈ 520 µM) | 13.3 | 14.3 | 256 (≈ 520 µM) | 256 (≈ 520 µM) | inactive | 
Cc1ccc(-n2cc(CN3C(=O)C4(C(C#N)=C(N)OC5=C4C(=O)CC(C)(C)C5)c4ccccc43)nn2)cc1 (stereo not given) | 14.3 | 15.6 | inactive | 128 (≈ 253 µM) | 32 (≈ 63.2 µM) | 256 (≈ 505 µM) | 256 (≈ 505 µM) | 12.6 | 14 | 512 (≈ 1010 µM) | 256 (≈ 505 µM) | inactive | 
